≈ marks a conversion by molar mass, not a printed value.
System: Mycobacterium tuberculosis
Test: Antituberculosis activity against Mycobacterium tuberculosis H37Rv by microbroth dilution method
Type: functional
Procedure, shortened: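 M. tuberculosis H37Rv grown in Middlebrook 7H9 with 10% ADC to OD600 0.4–0.6, then diluted in 7H9 to OD600 0.01. This inoculum was added to 2-fold serial dilutions of compound and incubated 37 °C for 7 days. MIC90 was read visually as the concentration inhibiting 90% of growth.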

Row | Compound | MIC90
1 | CC[C@@H](CO)NCCNC(C)(C)CO.Cl.Cl | 1.6 µg/mL
2 | C=CC[C@@](C)(CO)NCCN[C@@H](CC)CO.Cl.Cl | 6.25 µg/mL
3 | Cl.Cl.OCC1(NCCNC2(CO)CCCC2)CCCC1 | 3.12 µg/mL
4 | C=CC[C@@H](CO)NCCN[C@@H](CC)CO.Cl.Cl | 25 µg/mL
5 | CC[C@@H](CO)NCCN[C@H](CO)c1ccccc1.Cl.Cl | 50 µg/mL
6 | CC[C@@H](CO)NCCNC1(CO)CCCC1.Cl.Cl | 1.6 µg/mL
7 | CC[C@@H](CO)NCCN[C@@](C)(CC)CO | 3.12 µg/mL (≈ 14.3 µM)
8 | CC(C)(CO)NCCNC(C)(C)CO.Cl.Cl | 6.25 µg/mL
9 | Br.Br.CC[C@@H](CO)NCCN[C@@H](CC)CO [ETHAMBUTOL HYDROBROMIDE] | 0.8 µg/mL
10 | CC[C@@H](CO)NCCNC(CO)CO.Cl.Cl | 3.12 µg/mL

— ChEMBL document CHEMBL1141491, “Design, synthesis, and evaluation of novel ethambutol analogues” (2008)
